Measurements as given in ChEMBL document CHEMBL4428087, “Synthesis and antitumor activity evaluation of quinazoline derivatives bearing piperazine-1-carbodithioate moiety at C4-position” (Bioorg Med Chem Lett, 2016).

Columns and labels:
A549 = test: Antiproliferative activity against human A549 cells after 72 hrs by MTS assay; type: functional, cell-based; conditions: A549, 72 h
How it was run: (§1)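 Cells were exposed to compound for 72 h. A first screen at 50 μM called a compound active at ≥50% inhibition versus vehicle-treated cells. Active compounds were then tested at various concentrations, and IC50 (concentration giving 50% proliferation inhibition) was derived. Values are mean ± SD from triplicate determinations in three independent experiments.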

MCF7 = test: Antiproliferative activity against human MCF7 cells after 72 hrs by MTS assay; type: functional, cell-based; conditions: MCF7, 72 h; how it was run: as §1
HCT-116 [1] = test: Antiproliferative activity against human HCT116 cells after 72 hrs by MTS assay; type: functional, cell-based; conditions: HCT-116, 72 h; how it was run: as §1
HCT-116 [2] = test: Cell cycle arrest in human HCT116 cells assessed as accumulation at G0/G1 phase after 24 hrs by propidium iodide staining based flow cytometry; type: functional
How it was run: (§2)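 HCT-116 cells were treated for 24 h at multiples of IC50 (1×, 1.25× or 1.5×) or at 0.1 µM, with a DMSO control. Cells were harvested, fixed in 70% ice-cold ethanol and stained with propidium iodide. DNA content was read by flow cytometry, and the percentages of cells in G0/G1, S and G2/M were calculated. Three independent experiments were run.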

HCT-116 [3] = test: Cell cycle arrest in human HCT116 cells assessed as accumulation at G0/G1 phase at IC50 after 24 hrs by propidium iodide staining based flow cytometry (reference value: 34.93 %); type: functional
HCT-116 [4] = test: Cell cycle arrest in human HCT116 cells assessed as accumulation at G0/G1 phase at 1.25 times IC50 after 24 hrs by propidium iodide staining based flow cytometry (reference value: 34.93 %); type: functional; how it was run: as §2
HCT-116 [5] = test: Cell cycle arrest in human HCT116 cells assessed as accumulation at G0/G1 phase at 1.5 times IC50 after 24 hrs by propidium iodide staining based flow cytometry (reference value: 34.93 %); type: functional; how it was run: as §2
HCT-116 [6] = test: Cell cycle arrest in human HCT116 cells assessed as accumulation at S phase at IC50 after 24 hrs by propidium iodide staining based flow cytometry (reference value: 46.36 %); type: functional
HCT-116 [7] = test: Cell cycle arrest in human HCT116 cells assessed as accumulation at S phase at 1.25 times IC50 after 24 hrs by propidium iodide staining based flow cytometry (reference value: 46.36 %); type: functional; how it was run: as §2
HCT-116 [8] = test: Cell cycle arrest in human HCT116 cells assessed as accumulation at S phase at 1.5 times IC50 after 24 hrs by propidium iodide staining based flow cytometry (reference value: 46.36 %); type: functional; how it was run: as §2
HCT-116 [9] = test: Cell cycle arrest in human HCT116 cells assessed as accumulation at G2/M phase at IC50 after 24 hrs by propidium iodide staining based flow cytometry (reference value: 16.91 %); type: functional
HCT-116 [10] = test: Cell cycle arrest in human HCT116 cells assessed as accumulation at G2/M phase at 1.25 times IC50 after 24 hrs by propidium iodide staining based flow cytometry (reference value: 16.91 %); type: functional; how it was run: as §2
HCT-116 [11] = test: Cell cycle arrest in human HCT116 cells assessed as accumulation at G2/M phase at 1.5 times IC50 after 24 hrs by propidium iodide staining based flow cytometry (reference value: 16.91 %); type: functional; how it was run: as §2
HCT-116 [12] = test: Cell cycle arrest in human HCT116 cells assessed as accumulation at sub-G1 phase after 24 hrs by propidium iodide staining based flow cytometry; type: functional; how it was run: as §2
HCT-116 [13] = test: Cell cycle arrest in human HCT116 cells assessed as accumulation at G0/G1 phase at 0.1 uM after 24 hrs by propidium iodide staining based flow cytometry (reference value: 34.93 %); type: functional; how it was run: as §2
HCT-116 [14] = test: Cell cycle arrest in human HCT116 cells assessed as accumulation at S phase at 0.1 uM after 24 hrs by propidium iodide staining based flow cytometry (reference value: 46.36 %); type: functional; how it was run: as §2
HCT-116 [15] = test: Cell cycle arrest in human HCT116 cells assessed as accumulation at G2/M phase at 0.1 uM after 24 hrs by propidium iodide staining based flow cytometry (reference value: 16.91 %); type: functional; how it was run: as §2

Row | Structure (SMILES) | IC50 (A549) | IC50 (MCF7) | IC50 (HCT-116 [1]) | other results
1 | COc1cc2c(N3CCN(C(=S)SCc4ccc(F)cc4)CC3)ncnc2cc1OCCCN1CCCCC1 | 4.25 µM | 4.2 µM | 4.5 µM | –
2 | COc1cc2c(N3CCN(C(=S)SCc4ccco4)CC3)ncnc2cc1OCCCN1CCCCC1 | 6.58 µM | 7.29 µM | 7.3 µM | –
3 | CCCSC(=S)N1CCN(c2ncnc3cc(OCCCN4CCCCC4)c(OC)cc23)CC1 | 8.07 µM | 10.5 µM | 8.67 µM | –
4 | CCSC(=S)N1CCN(c2ncnc3cc(OCCCN4CCCCC4)c(OC)cc23)CC1 | 18.4 µM | 16.6 µM | 10.3 µM | –
5 | COc1cc2c(N3CCN(C(=S)SCC4OCCO4)CC3)ncnc2cc1OCCCN1CCCCC1 | 24.6 µM | 29.6 µM | 23.9 µM | –
6 | COc1cc2c(N3CCN(C(=S)SCc4ccc(Br)cc4)CC3)ncnc2cc1OCCCN1CCCCC1 | 4.31 µM | 3.93 µM | 4.52 µM | –
7 | COc1cc2c(N3CCN(C(=S)SCC4CCCCC4)CC3)ncnc2cc1OCCCN1CCCCC1 | 4.06 µM | 3.99 µM | 4.55 µM | Activity (HCT-116 [2]): Dose-dependent effect; Activity (HCT-116 [3]): 44.47%; Activity (HCT-116 [4]): 50.65%; Activity (HCT-116 [5]): 55.8%; Activity (HCT-116 [6]): 26.82%; Activity (HCT-116 [7]): 23.67%; Activity (HCT-116 [8]): 27.37%; Activity (HCT-116 [9]): 28.74%; Activity (HCT-116 [10]): 24.97%; Activity (HCT-116 [11]): 14.4%; Activity (HCT-116 [12]): Dose-dependent effect
8 | COc1cc2c(N3CCN(C(=S)SCc4ccc(C)cc4)CC3)ncnc2cc1OCCCN1CCCCC1 | 4.51 µM | 3.73 µM | 5.46 µM | –
9 | COc1cc2c(N3CCN(C(=S)SCc4cccnc4)CC3)ncnc2cc1OCCCN1CCCCC1 | 19.5 µM | 22.2 µM | 22.2 µM | –
10 | CCN(CC)CCNC(=O)c1c(C)[nH]c(/C=C2\C(=O)Nc3ccc(F)cc32)c1C [SUNITINIB] | – | – | – | Activity (HCT-116 [2]): Dose-dependent effect; Activity (HCT-116 [13]): 50.07%; Activity (HCT-116 [14]): 33.36%; Activity (HCT-116 [15]): 14.16%
11 | COc1cc2c(N3CCN(C(=S)SCC4CCOCC4)CC3)ncnc2cc1OCCCN1CCCCC1 | 19.1 µM | 18.4 µM | 15.1 µM | –
12 | COc1cccc(CSC(=S)N2CCN(c3ncnc4cc(OCCCN5CCCCC5)c(OC)cc34)CC2)c1 | 4.58 µM | 3.86 µM | 8.01 µM | –
13 | COc1cc2c(N3CCN(C(=O)Nc4ccc(OC(C)C)cc4)CC3)ncnc2cc1OCCCN1CCCCC1 [TANDUTINIB] | 14.8 µM | 14.7 µM | 18.1 µM | –
14 | COc1cc2c(N3CCN(C(=S)SCc4ccccc4)CC3)ncnc2cc1OCCCN1CCCCC1 | 15.7 µM | 28 µM | 28.8 µM | –
15 | COc1cc2c(N3CCN(C(=S)SC)CC3)ncnc2cc1OCCCN1CCCCC1 | 33.4 µM | 27.5 µM | 24.4 µM | –
16 | COc1cc2c(N3CCN(C(=S)SCc4ccc(C#N)cc4)CC3)ncnc2cc1OCCCN1CCCCC1 | 9.52 µM | 10.1 µM | 8.67 µM | –
17 | COc1cc2c(N3CCN(C(=S)SCc4c(F)c(F)c(F)c(F)c4F)CC3)ncnc2cc1OCCCN1CCCCC1 | 4.58 µM | 4.14 µM | 4.45 µM | –
18 | COc1cc2c(N3CCN(C(=S)SCc4ccc(C(=O)O)cc4)CC3)ncnc2cc1OCCCN1CCCCC1 | > 50 µM | > 50 µM | > 50 µM | –
19 | COc1cc2c(N3CCN(C(=S)SCc4ccc([N+](=O)[O-])cc4)CC3)ncnc2cc1OCCCN1CCCCC1 | 5.36 µM | 6.89 µM | 5.65 µM | –
20 | COc1cc2c(N3CCN(C(=S)SCc4ccc(F)c(F)c4)CC3)ncnc2cc1OCCCN1CCCCC1 | 4.9 µM | 3.07 µM | 5.96 µM | –
21 | COc1cc2c(N3CCN(C(=S)SCc4ccc(F)cc4F)CC3)ncnc2cc1OCCCN1CCCCC1 | 5.44 µM | 4.67 µM | 4.64 µM | –
22 | COc1cc2c(N3CCN(C(=S)SC(C)C)CC3)ncnc2cc1OCCCN1CCCCC1 | 11.3 µM | 8.37 µM | 10.4 µM | –
23 | COc1cc2c(N3CCN(C(=S)SCC4CCCO4)CC3)ncnc2cc1OCCCN1CCCCC1 (centres undefined) | 22.8 µM | 22.7 µM | 19.2 µM | –
24 | COc1cc2c(N3CCN(C(=S)SCc4ccccn4)CC3)ncnc2cc1OCCCN1CCCCC1 | 28.8 µM | 20.7 µM | 20.6 µM | –
25 | COc1cc2c(N3CCN(C(=S)SCc4ccncc4)CC3)ncnc2cc1OCCCN1CCCCC1 | > 50 µM | > 50 µM | > 50 µM | –
26 | COc1ccc(CSC(=S)N2CCN(c3ncnc4cc(OCCCN5CCCCC5)c(OC)cc34)CC2)cc1 | 4.25 µM | 4.16 µM | 4.92 µM | –
27 | COc1cc2c(N3CCN(C(=S)SCc4ccsc4)CC3)ncnc2cc1OCCCN1CCCCC1 | 4.84 µM | 5.17 µM | 5.64 µM | –
28 | COc1cc2c(N3CCN(C(=S)SCc4ccc(Cl)cc4)CC3)ncnc2cc1OCCCN1CCCCC1 | 4.71 µM | 3.94 µM | 8.04 µM | –
29 | O=c1[nH]cc(F)c(=O)[nH]1 [FLUOROURACIL] | – | – | – | Activity (HCT-116 [3]): 28.47%; Activity (HCT-116 [6]): 62.28%; Activity (HCT-116 [9]): 8.29%
